Measurements published in ChEMBL document CHEMBL3102728, “Leonurusoleanolides E-J, minor spirocyclic triterpenoids from Leonurus japonicus fruits” (J Nat Prod, 2014).

How the values were obtained:
Format in all cases: functional, cell-based
MCF7 = assay: Cytotoxicity against human MCF7 cells after 72 hrs by CellTitre-Glo luminescent cell viability assay; details: MCF7, 72 h
Huh-7 = assay: Cytotoxicity against human HuH7 cells after 72 hrs by CellTitre-Glo luminescent cell viability assay; details: Huh-7, 72 h
Jurkat = assay: Cytotoxicity against human Jurkat cells after 72 hrs by CellTitre-Glo luminescent cell viability assay
Outline: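 Jurkat grown in RPMI-1640 with 10% FBS and penicillin/streptomycin at 37 °C, 5% CO2. Cells seeded at 1000 per well, then given serially diluted compounds, with staurosporine as the positive control. Incubated 72 h in the dark, away from bright light. Viability read by CellTiter-Glo luminescence. IC50 obtained by regression of % viable cells against log concentration, 10 concentrations, triplicate experiments.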

[1] = Cytotoxicity against human KE-97 cells after 72 hrs by CellTitre-Glo luminescent cell viability assay; details: KE-97, 72 h
[2] = Cytotoxicity against human BGC823 cells after 72 hrs by CellTitre-Glo luminescent cell viability assay; details: BGC-823, 72 h

## CC1(C)CC[C@]2(CC[C@]3(C)C(=CC[C@@H]4[C@@]5(C)C[C@@H](O)[C@H](OC(=O)/C=C/c6ccc(O)cc6)[C@@](C)(CO)[C@@H]5CC[C@]43C)[C@H]2O)C1
MCF7
  IC50: > 10 µM
Huh-7
  IC50: > 10 µM
Jurkat
  IC50: > 10 µM
[1]
  IC50: > 10 µM
[2]
  IC50: > 10 µM

## CC1(C)CC[C@]2(CC[C@]3(C)C(=CC[C@@H]4[C@@]5(C)C[C@@H](O)[C@H](OC(=O)/C=C\c6ccc(O)cc6)[C@@](C)(CO)[C@@H]5CC[C@]43C)[C@H]2O)C1
MCF7
  IC50: > 10 µM
Huh-7
  IC50: > 10 µM
Jurkat
  IC50: > 10 µM
[1]
  IC50: > 10 µM
[2]
  IC50: > 10 µM

## COc1cc(/C=C/C(=O)O[C@H]2[C@H](O)C[C@@]3(C)[C@@H](CC[C@]4(C)[C@@H]3CC=C3[C@@H](O)[C@@]5(CCC(C)(C)C5)CC[C@]34C)[C@]2(C)CO)ccc1O
MCF7
  IC50: > 10 µM
Huh-7
  IC50: > 10 µM
Jurkat
  IC50: > 10 µM
[1]
  IC50: > 10 µM
[2]
  IC50: > 10 µM

## COc1cc(/C=C\C(=O)O[C@H]2[C@H](O)C[C@@]3(C)[C@@H](CC[C@]4(C)[C@@H]3CC=C3[C@@H](O)[C@@]5(CCC(C)(C)C5)CC[C@]34C)[C@]2(C)CO)ccc1O
MCF7
  IC50: > 10 µM
Huh-7
  IC50: > 10 µM
Jurkat
  IC50: > 10 µM
[1]
  IC50: > 10 µM
[2]
  IC50: > 10 µM

## CC1(C)CC[C@]2(CC[C@]3(C)C(=CC[C@@H]4[C@@]5(C)C[C@@H](O)[C@H](O)[C@@](C)(CO)[C@@H]5CC[C@]43C)[C@H]2O)C1
MCF7
  IC50: 8.5 µM
Huh-7
  IC50: > 10 µM
Jurkat
  IC50: > 10 µM
[1]
  IC50: > 10 µM
[2]
  IC50: > 10 µM

## COc1cc(/C=C/C(=O)OC[C@@]2(C)[C@@H]3CC[C@]4(C)[C@H](CC=C5[C@@H](O)[C@]6(CCC(C)(C)C6)CC[C@]54C)[C@@]3(C)C[C@@H](O)[C@@H]2O)ccc1O
MCF7
  IC50: > 10 µM
Huh-7
  IC50: > 10 µM
Jurkat
  IC50: > 10 µM
[1]
  IC50: > 10 µM
[2]
  IC50: > 10 µM

## CC1(C)CC[C@@]2(CC[C@]3(C)C(=CC[C@@H]4[C@@]5(C)C[C@@H](O)[C@H](O)[C@@](C)(COC(=O)/C=C/c6ccc(O)cc6)[C@@H]5CC[C@]43C)[C@H]2O)C1
MCF7
  IC50: > 10 µM
Huh-7
  IC50: > 10 µM
Jurkat
  IC50: > 10 µM
[1]
  IC50: > 10 µM
[2]
  IC50: > 10 µM

## COc1cc(/C=C\C(=O)OC[C@@]2(C)[C@@H]3CC[C@]4(C)[C@H](CC=C5[C@@H](O)[C@]6(CCC(C)(C)C6)CC[C@]54C)[C@@]3(C)C[C@@H](O)[C@@H]2O)ccc1O (relative stereo)
MCF7
  IC50: > 10 µM
Huh-7
  IC50: > 10 µM
Jurkat
  IC50: > 10 µM
[1]
  IC50: > 10 µM
[2]
  IC50: > 10 µM

## CC1(C)CC[C@@]2(CC[C@]3(C)C(=CC[C@@H]4[C@@]5(C)C[C@@H](O)[C@H](O)[C@@](C)(COC(=O)/C=C\c6ccc(O)cc6)[C@@H]5CC[C@]43C)[C@H]2O)C1 (relative stereo)
MCF7
  IC50: > 10 µM
Huh-7
  IC50: > 10 µM
Jurkat
  IC50: > 10 µM
[1]
  IC50: > 10 µM
[2]
  IC50: > 10 µM

## CC1(C)CC[C@@]2(CC[C@]3(C)C(=CC[C@@H]4[C@@]5(C)C[C@@H](O)[C@H](O)[C@@](C)(COC(=O)/C=C/c6ccc(O)c(O)c6)[C@@H]5CC[C@]43C)[C@H]2O)C1 (relative stereo)
MCF7
  IC50: 4.3 µM
Huh-7
  IC50: 9.7 µM
Jurkat
  IC50: 9.7 µM
[1]
  IC50: > 10 µM
[2]
  IC50: > 10 µM

## CC1(C)CC[C@@]2(CC[C@]3(C)C(=CC[C@@H]4[C@@]5(C)C[C@@H](O)[C@H](OC(=O)/C=C/c6ccc(O)c(O)c6)[C@@](C)(CO)[C@@H]5CC[C@]43C)[C@H]2O)C1 (relative stereo)
MCF7
  IC50: 4.6 µM
Huh-7
  IC50: 1.9 µM
Jurkat
  IC50: 3.9 µM
[1]
  IC50: 3 µM
[2]
  IC50: 7.5 µM

## CN[C@@H]1C[C@H]2O[C@@](C)([C@@H]1OC)n1c3ccccc3c3c4c(c5c6ccccc6n2c5c31)C(=O)NC4 [STAUROSPORINE]
Jurkat
  IC50: 0.14 µM
